In ChEMBL document CHEMBL1133088 (J Med Chem, 2000):

Columns and labels:
[1] = % lactone at different intervals of time in PBS suspension; assay type: ADME; details: buffer
Method in brief: (§1)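 Lactone-ring hydrolysis of 1 uM drug at 37 °C and pH 7.4, incubated in PBS, in PBS containing physiologically relevant HSA or albumin-free red blood cells, or in whole human blood. Isocratic acetonitrile/2% triethylamine acetate (pH 5.5) at 1 mL/min; lactone eluted near 7.0 min, carboxylate near 2.0 min.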

[2] = % lactone at different intervals of time in PBS with HSA suspension; assay type: ADME; details: human, buffer; method in brief: as §1
[3] = Half life in human blood.; assay type: ADME, organism-based; details: whole blood; method in brief: as §1
[4] = Equilibrium association constant interacting with unilamellar vesicles of electroneutral in PBS buffer at pH 7.4; assay type: ADME
Method in brief: (§2)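 Fluorescence anisotropy titration of 1 uM total drug with small unilamellar vesicles (DMPC or DMPG) in PBS, pH 7.4, 37 °C. SUVs were sonicated from 10 mg/mL lipid stocks and annealed 30 min at 37 °C; DMPG pH was readjusted to 7.4. Readings were taken about 0.5–1 min after mixing. K came from least-squares slopes of double-reciprocal plots (1/bound fraction vs 1/[lipid]).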

[5] = Half life of compound in PBS with HSA suspension; assay type: ADME; details: human, HSA (human serum albumin) in PBS; method in brief: as §1
[6] = species on record: Homo sapiens; test: % lactone at different intervals of time in human blood.; assay type: ADME, organism-based; method in brief: as §1
[7] = Half life for of compound in PBS with RBC suspension; assay type: ADME; details: RBC (red blood cell) suspension in PBS; method in brief: as §1
[8] = Equilibrium association constant interacting with unilamellar vesicles of negatively charged DMPG in PBS buffer at pH of 7.4 and 37 degrees celsius.; assay type: ADME; details: pH 7.4; method in brief: as §2
[9] = Half life of compound in PBS suspension; assay type: ADME; method in brief: as §1
[10] = % lactone at different intervals of time in PBS with RBC suspension; assay type: ADME; details: erythrocytes; method in brief: as §1
[11] = Inhibition against MDA-MB-435 S human breast cancer cells in the absence of albumin; assay type: functional, cell-based
Method in brief: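 Read-out was sulforhodamine B, which stains protein in cells and cell fragments still attached to the dish bottom, including dying or dead attached cells. IC50 was derived from the cell survival profiles.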

[12] = system: U-87 MG; test: Inhibition of tumor growth at day 28 postimplantation after administration of 10 mg/kg/day in nude mouse U87 glioma subcutaneous model system; assay type: functional, U-87MG ATCC; details: sc, 672 h
[13] = system: Tumor Cell line; test: Mean GI50 against variety of human tumor cell lines; assay type: functional
Method in brief: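 NCI tumour cell panel: 5000–40 000 cells/well preincubated 24 h at 37 °C, then exposed 48 h (5% CO2) to five 10-fold dilutions from DMSO stocks. Highest well concentration in routine testing was 10^-4 M. Growth was read by sulforhodamine B protein staining.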

[14] = system: U-87 MG; test: Inhibition of tumor growth at day 28 postimplantation after administration of 3 mg/kg/day in nude mouse U87 glioma subcutaneous model system; assay type: functional, U-87MG ATCC; details: sc, 672 h
[15] = system: MDA-MB-435; test: Inhibition against MDA-MB-435 human breast cancer cells in the presence of 1 mg/mL HSA
[16] = system: MDA-MB-435; test: Inhibition against MDA-MB-435 human breast cancer cells in the absence of HSA; assay type: functional, cell-based
Method in brief: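 MDA-MB-435 S human breast cancer cells exposed to drug with or without added HSA. Viability was read after a 3-day growth assay by sulforhodamine B staining of protein remaining attached to the dish.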

| Compound | Lactone [1] [%] | Lactone [2] [%] | half-life [3] [min] | KDMPC [4] [M⁻¹] | half-life [5] [min] | Lactone [6] [%] | half-life [7] [min] | KDMPG [8] [M⁻¹] | half-life [9] [min] | Lactone [10] [%] | IC50 [11] [nM] | half-life ([7]; human) [min] | inhibition in vivo at 10 mg/kg/day [12] [%] | GI50 [13] [nM] | inhibition in vivo at 3 mg/kg/day [14] [%] | IC50 [15] [nM] | IC50 [16] [nM] |
| --- | --- | --- | --- | --- | --- | --- | --- | --- | --- | --- | --- | --- | --- | --- | --- | --- | --- |
| CC[C@@]1(O)C(=O)OCc2c1cc1n(c2=O)Cc2c-1nc1ccccc1c2[Si](C)(C)CCCCl | 12 | 2.7 | 85.6 | 2800 | 16 | 2.2 | 59.7 | 2500 | 23.3 | 43.4 |  |  |  |  |  |  |  |
| CC[C@@]1(O)C(=O)OCc2c1cc1n(c2=O)Cc2c-1nc1ccc(O)cc1c2[Si](C)(C)CCCCl | 11.3 | 17.2 | 65.3 | 2200 | 48 | 17.8 | 67.7 | 1200 | 29.5 | 50.2 |  |  |  |  |  |  |  |
| CC[C@@]1(O)C(=O)OCc2c1cc1n(c2=O)Cc2c-1nc1ccccc1c2[Si](C)(C)C(C)(C)C | 12.2 | 0.1 | 71 | 15500 | 46.3 | 1 | 79.4 | 16000 | 27.9 | 59.4 |  |  |  |  |  |  |  |
| CCc1c2c(nc3ccc(O)cc13)-c1cc3c(c(=O)n1C2)COC(=O)[C@]3(O)CC [7-ETHYL-10-HYDROXYCAMPTOTHECIN] | 15.3 |  | 32 | 260 | 36.1 | 19.5 | 24.4 | 160 | 20.9 | 37.5 |  |  |  |  |  |  |  |
| CC[C@@]1(O)C(=O)OCc2c1cc1n(c2=O)Cc2c-1nc1ccc(O)cc1c2[Si](C)(C)C(C)(C)C [AR-67] | 10.2 | 10.5 |  | 2500 | 119 | 30.5 |  | 2800 | 31.8 | 41.4 | 14 | 51.4 | 73 | 21 | 61 |  |  |
| CC[C@@]1(O)C(=O)OCc2c1cc1n(c2=O)Cc2cc3ccccc3nc2-1 [CAMPTOTHECIN] | 17 | < 0.5 |  | 100 | 11.9 | 5.3 | 30.8 | 100 |  | 34.6 |  |  |  | 44 |  | 375 | 15 |
| CC[C@@]1(O)C(=O)OCc2c1cc1n(c2=O)Cc2cc3cc(O)ccc3nc2-1 [HYDROXYCAMPTOTHECIN] |  |  |  |  |  |  |  |  |  |  |  |  |  | 36 |  |  |  |
| CC[C@@]1(O)C(=O)OCc2c1cc1n(c2=O)Cc2cc3c(CN(C)C)c(O)ccc3nc2-1 [TOPOTECAN] |  |  |  | 10 |  |  |  | 50 |  |  |  |  |  |  |  |  |  |
